Test results from ChEMBL document CHEMBL1921800, “Molecular modeling: a search for a calpain inhibitor as a new treatment for cataractogenesis” (J Med Chem, 2011).
Residues, ends and D or L forms follow the SMILES beside them. *: point of attachment. Tos = Cc1ccc(S(=O)(=O)*)cc1; Ms = CS(=O)(=O)*

What was measured:
[1] = biological target: T1, Calpain-1 catalytic subunit (Rattus norvegicus, UniProt P97571); assay: Inhibition of rat CAPN1 using BODIPY-labeled casein substrate by fluorometric analysis
T1 sequence (P97571 whole entry): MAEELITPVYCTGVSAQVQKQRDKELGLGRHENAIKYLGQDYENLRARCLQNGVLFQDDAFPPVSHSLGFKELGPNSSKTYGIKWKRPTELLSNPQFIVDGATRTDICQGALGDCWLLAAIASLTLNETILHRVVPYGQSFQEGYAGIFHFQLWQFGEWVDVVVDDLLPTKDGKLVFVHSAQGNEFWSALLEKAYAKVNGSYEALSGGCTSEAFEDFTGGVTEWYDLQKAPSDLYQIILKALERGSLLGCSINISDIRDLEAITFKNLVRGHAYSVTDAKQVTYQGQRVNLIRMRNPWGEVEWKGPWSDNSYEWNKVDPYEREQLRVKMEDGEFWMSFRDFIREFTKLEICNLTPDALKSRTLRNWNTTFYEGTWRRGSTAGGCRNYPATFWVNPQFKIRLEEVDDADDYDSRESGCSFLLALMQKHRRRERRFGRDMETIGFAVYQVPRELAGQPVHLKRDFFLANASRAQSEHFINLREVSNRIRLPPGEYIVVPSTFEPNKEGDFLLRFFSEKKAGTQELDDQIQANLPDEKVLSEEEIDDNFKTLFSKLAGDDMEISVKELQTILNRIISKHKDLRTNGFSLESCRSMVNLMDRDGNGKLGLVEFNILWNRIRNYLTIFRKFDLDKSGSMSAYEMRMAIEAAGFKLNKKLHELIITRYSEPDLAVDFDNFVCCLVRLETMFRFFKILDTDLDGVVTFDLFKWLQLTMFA

[2] = biological target: T2, Calpain-2 catalytic subunit (Homo sapiens, UniProt P17655); assay: Inhibition of CAPN2 using BODIPY-labeled casein substrate by fluorometric analysis
T2 sequence (P17655 whole entry): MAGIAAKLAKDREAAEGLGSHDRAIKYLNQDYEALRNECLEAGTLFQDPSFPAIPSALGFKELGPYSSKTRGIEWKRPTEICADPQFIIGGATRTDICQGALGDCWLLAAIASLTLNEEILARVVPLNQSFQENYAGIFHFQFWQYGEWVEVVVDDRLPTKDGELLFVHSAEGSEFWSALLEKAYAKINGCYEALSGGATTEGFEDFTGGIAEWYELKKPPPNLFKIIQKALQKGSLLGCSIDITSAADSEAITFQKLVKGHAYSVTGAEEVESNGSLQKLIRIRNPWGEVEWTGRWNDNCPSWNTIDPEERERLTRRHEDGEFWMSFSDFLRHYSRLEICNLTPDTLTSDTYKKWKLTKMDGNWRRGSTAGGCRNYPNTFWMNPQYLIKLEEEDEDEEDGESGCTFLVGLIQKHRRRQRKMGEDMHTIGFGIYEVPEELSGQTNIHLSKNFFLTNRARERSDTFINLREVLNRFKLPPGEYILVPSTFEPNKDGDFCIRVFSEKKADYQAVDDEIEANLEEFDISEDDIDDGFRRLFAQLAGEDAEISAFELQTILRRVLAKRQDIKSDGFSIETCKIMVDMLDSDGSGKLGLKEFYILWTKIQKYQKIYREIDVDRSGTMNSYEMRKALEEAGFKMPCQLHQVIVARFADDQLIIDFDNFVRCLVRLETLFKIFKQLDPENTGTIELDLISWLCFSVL
In short: (§1)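 Quenched fluorogenic substrate: casein labelled with BODIPY (4,4-difluoro-5,7-dimethyl-4-bora-3a,4a-diaza-s-indacene-3-propionic acid). Proteolysis relieves the quenching, and the resulting rise in fluorescence is the read-out. IC50 was determined with an established protocol at the Lincoln University laboratory.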

[3] = Inhibition of ovine CAPN2 using BODIPY-labeled casein substrate by fluorometric analysis; parameters: species or system Ovis aries; in short: as §1
[4] = Inhibition of ovine CAPN1 using BODIPY-labeled casein substrate by fluorometric analysis; parameters: species or system Ovis aries; in short: as §1

| IC50 [1] [nM] | IC50 [3] [nM] | IC50 [4] [nM] | Compound | other results |
| --- | --- | --- | --- | --- |
| 10 |  |  | CC(C)C[C@@H](C=O)NC(=O)[C@@H](NS(=O)(=O)c1ccc2ccccc2c1)C(C)C |  |
|  |  |  | CC(C)C[C@@H]1NC(=O)[C@@H](NC(=O)OCc2ccccc2)Cc2ccc(cc2)OCCC[C@@H](C=O)NC1=O | IC50 [2]: 850 nM |
| 31 |  |  | CC(C)C[C@@H](C=O)NC(=O)[C@@H](NS(=O)(=O)c1ccc(Cl)cc1)C(C)C |  |
| 21000 |  |  | CC(C)C[C@@H](C=O)NC(=O)[C@H](C(C)C)N(C)S(=O)(=O)c1ccc(F)cc1 |  |
|  |  |  | CC(C)C[C@@H]1NC(=O)[C@@H](NC(=O)OCc2ccccc2)Cc2ccc(cc2)OCCCCSC[C@@H](C=O)NC1=O | IC50 [2]: 1010 nM |
| 13 |  |  | CC(C)[C@H](NS(=O)(=O)c1ccc(Cl)cc1)C(=O)N[C@H](C=O)Cc1c[nH]c2ccccc12 |  |
|  | 150 | 150 | CC(C)C[C@@H](C=O)NC(=O)[C@@H](NC(=O)c1ccc(C=O)n1C)C(C)C |  |
| 830 |  |  | CC(C)C[C@@H](C=O)NC(=O)[C@@H](NS(C)(=O)=O)C(C)C (Ms-Val-Leu-aldehyde) |  |
|  | 315 | 650 | CC(C)C[C@@H](C=O)NC(=O)[C@@H](NC(=O)c1ccc[nH]1)C(C)C |  |
|  |  |  | CC(C)C[C@@H]1NC(=O)[C@@H](NC(=O)OCc2ccccc2)Cc2ccc(cc2)OCCC[C@@H](CO)NC1=O | IC50 [2]: 31000 nM |
| 23 |  |  | CC(C)[C@H](NS(=O)(=O)c1ccc(F)cc1)C(=O)N[C@H](C=O)Cc1c[nH]c2ccccc12 |  |
|  | 110 | 340 | Cc1ccc(C(=O)N[C@H](C(=O)N[C@H](C=O)CC(C)C)C(C)C)[nH]1 |  |
|  | 140 | 290 | COC(=O)c1ccc(C(=O)N[C@H](C(=O)N[C@H](C=O)CC(C)C)C(C)C)[nH]1 |  |
|  |  |  | CC(C)C[C@@H]1NC(=O)[C@@H](NC(=O)OCc2ccccc2)Cc2ccc(cc2)OCCCCSC[C@@H](CO)NC1=O | IC50 [2]: 28000 nM |
| 630 |  |  | CC(C)[C@H](NS(=O)(=O)c1ccc(F)cc1)C(=O)N[C@@H](C)C=O |  |
| 260 |  |  | CCCC[C@H](NS(=O)(=O)c1ccc(F)cc1)C(=O)N[C@H](C=O)CC(C)C |  |
| 130 |  |  | CCC[C@H](NS(=O)(=O)c1ccc(F)cc1)C(=O)N[C@H](C=O)CC(C)C |  |
|  | 100 | 680 | CC(C)C[C@@H](C=O)NC(=O)[C@@H](NC(=O)c1cccs1)C(C)C |  |
|  | 85 | 440 | CC(C)C[C@@H](C=O)NC(=O)[C@@H](NC(=O)c1ccc(C=O)s1)C(C)C |  |
|  | 100 | 530 | CC(C)C[C@@H](C=O)NC(=O)[C@@H](NC(=O)c1cc(C=O)c[nH]1)C(C)C |  |
| 14 |  |  | CC(C)[C@H](NS(=O)(=O)c1ccc(Cl)cc1)C(=O)N[C@H](C=O)Cc1ccccc1 |  |
|  | 25 | 290 | CC(C)C[C@@H](C=O)NC(=O)[C@@H](NC(=O)c1ccc(C=O)[nH]1)C(C)C |  |
| 14 |  |  | CC(C)[C@H](NS(=O)(=O)c1ccc2ccccc2c1)C(=O)N[C@H](C=O)Cc1ccccc1 |  |
|  |  |  | CC(C)[C@@H]1NC(=O)[C@@H](NC(=O)OCc2ccccc2)Cc2ccc(cc2)OCCCC[C@@H](C=O)NC1=O | IC50 [2]: 85 nM |
|  | 135 | 790 | CC(C)C[C@@H](C=O)NC(=O)[C@@H](NC(=O)c1ccco1)C(C)C |  |
|  | 100 | 960 | CC(C)C[C@@H](C=O)NC(=O)[C@@H](NC(=O)c1ccc(C=O)o1)C(C)C |  |

| Compound | IC50 [1] [nM] | IC50 [3] [nM] | IC50 [4] [nM] | other results |
| --- | --- | --- | --- | --- |
| CC(C)[C@H](NS(=O)(=O)c1ccc(F)cc1)C(=O)N[C@H](C=O)Cc1ccccc1 | 27 |  |  |  |
| Cc1ccc(S(=O)(=O)N[C@H](C(=O)N[C@H](C=O)Cc2ccccc2)C(C)C)cc1 (Tos-Val-Phe-aldehyde) | 18 |  |  |  |
| Cc1ccc(S(=O)(=O)N[C@H](C(=O)N[C@H](C=O)CC(C)C)C(C)C)cc1 (Tos-Val-Leu-aldehyde) | 28 |  |  |  |
| CC(C)C[C@@H](C=O)NC(=O)[C@@H](NS(=O)(=O)c1ccc(F)cc1)C(C)C |  | 80 | 130 |  |
